Like-named read-outs stand apart in the source and are kept apart here.
Key:
MK5 [1] = target: T1, MK5 (Homo sapiens, UniProt Q8IW41); assay: MK5 kinase activity against PRAKtide substrate peptide; assay type: biochemical; details: for inhibition of MK5 enzyme activity (in words): initial screening at 2 mM
T1 sequence (Q8IW41 1-473): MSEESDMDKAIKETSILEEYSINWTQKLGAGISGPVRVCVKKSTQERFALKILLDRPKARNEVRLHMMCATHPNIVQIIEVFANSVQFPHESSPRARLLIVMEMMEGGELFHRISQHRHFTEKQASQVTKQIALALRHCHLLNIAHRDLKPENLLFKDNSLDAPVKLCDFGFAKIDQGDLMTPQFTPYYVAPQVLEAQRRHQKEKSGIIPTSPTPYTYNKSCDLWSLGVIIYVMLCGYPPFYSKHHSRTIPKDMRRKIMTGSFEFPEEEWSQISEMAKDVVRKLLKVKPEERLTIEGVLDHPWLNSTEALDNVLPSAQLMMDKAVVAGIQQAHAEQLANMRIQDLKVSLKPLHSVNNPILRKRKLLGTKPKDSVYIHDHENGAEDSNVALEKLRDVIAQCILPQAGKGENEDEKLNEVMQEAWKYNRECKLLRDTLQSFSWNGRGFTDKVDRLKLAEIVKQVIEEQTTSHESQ

ROCK-II = details: 10 μM; cited from earlier work
MK5 [2] = target: T1, MK5; details: read-out: IC50 MK5; cited from earlier work
PDK1 [3] = target: T2, PDK1 (Homo sapiens, UniProt O15530); details: 10 μM; cited from earlier work
T2 sequence (O15530 1-556): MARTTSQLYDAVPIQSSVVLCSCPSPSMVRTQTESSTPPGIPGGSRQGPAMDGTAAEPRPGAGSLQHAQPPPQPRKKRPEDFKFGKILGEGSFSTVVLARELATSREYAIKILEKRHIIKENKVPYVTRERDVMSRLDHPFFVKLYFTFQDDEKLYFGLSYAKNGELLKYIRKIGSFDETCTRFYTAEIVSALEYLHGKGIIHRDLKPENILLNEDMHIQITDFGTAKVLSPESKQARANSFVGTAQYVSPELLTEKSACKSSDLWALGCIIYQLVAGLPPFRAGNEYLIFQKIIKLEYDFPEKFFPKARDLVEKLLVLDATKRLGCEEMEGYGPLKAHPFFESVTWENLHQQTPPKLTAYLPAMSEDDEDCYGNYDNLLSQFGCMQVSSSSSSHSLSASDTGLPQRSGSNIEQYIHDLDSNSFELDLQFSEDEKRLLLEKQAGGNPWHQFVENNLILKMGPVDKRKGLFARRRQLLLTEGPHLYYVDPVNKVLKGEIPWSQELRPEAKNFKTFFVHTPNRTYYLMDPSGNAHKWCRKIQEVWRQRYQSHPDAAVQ

ERK2 = ERK2 (Homo sapiens, UniProt P28482); details: 10 μM; cited from earlier work
Sequence of ERK2 (P28482 whole entry): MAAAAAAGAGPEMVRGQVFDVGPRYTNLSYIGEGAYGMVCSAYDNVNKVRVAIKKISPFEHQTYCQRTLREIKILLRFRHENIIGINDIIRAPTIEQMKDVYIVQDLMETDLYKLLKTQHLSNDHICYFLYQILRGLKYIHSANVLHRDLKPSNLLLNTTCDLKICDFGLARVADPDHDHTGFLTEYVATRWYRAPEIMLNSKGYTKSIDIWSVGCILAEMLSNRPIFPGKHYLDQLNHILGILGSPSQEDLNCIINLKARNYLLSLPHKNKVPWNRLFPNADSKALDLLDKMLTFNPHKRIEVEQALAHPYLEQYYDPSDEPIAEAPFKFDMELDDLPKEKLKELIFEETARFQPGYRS

DYRK1A [4] = target: T3, DYRK1A (Homo sapiens, UniProt Q13627); details: 10 μM; cited from earlier work
p38δ = details: 10 μM; cited from earlier work
PHK = details: 10 μM; cited from earlier work
GSK3β = details: 10 μM; cited from earlier work
Aurora B = details: 10 μM; cited from earlier work
PLK1 = PLK1 (Homo sapiens, UniProt P53350); details: 10 μM; cited from earlier work
Sequence of PLK1 (P53350 whole entry): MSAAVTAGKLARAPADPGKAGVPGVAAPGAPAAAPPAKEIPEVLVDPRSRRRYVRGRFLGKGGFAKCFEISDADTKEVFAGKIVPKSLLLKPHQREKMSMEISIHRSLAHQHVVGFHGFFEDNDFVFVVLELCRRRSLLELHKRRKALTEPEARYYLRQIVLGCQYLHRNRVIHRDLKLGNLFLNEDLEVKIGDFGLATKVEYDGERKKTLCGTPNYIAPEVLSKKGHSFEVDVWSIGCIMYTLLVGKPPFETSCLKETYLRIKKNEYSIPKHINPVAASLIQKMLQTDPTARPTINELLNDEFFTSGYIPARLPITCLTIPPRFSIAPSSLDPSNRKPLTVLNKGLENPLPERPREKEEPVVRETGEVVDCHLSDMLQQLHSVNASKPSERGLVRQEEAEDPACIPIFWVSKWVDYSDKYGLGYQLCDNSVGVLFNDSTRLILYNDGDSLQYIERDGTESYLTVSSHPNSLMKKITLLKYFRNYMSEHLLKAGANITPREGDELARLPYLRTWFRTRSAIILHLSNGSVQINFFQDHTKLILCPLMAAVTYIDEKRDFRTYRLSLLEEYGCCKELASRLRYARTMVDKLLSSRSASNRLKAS

IKKβ = details: 10 μM; cited from earlier work
PKA = PKA (Homo sapiens, UniProt P17612); details: 10 μM; cited from earlier work
MSK1 = details: 10 μM; cited from earlier work
p70^S6K = details: 10 μM; cited from earlier work
DYRK1A [5] = target: T3, DYRK1A; details: 10 μM; cited from earlier work; remark: listed apart in the source
MK5 [6] = target: T1, MK5; details: read-out: IC50 MK5; cited from earlier work; remark: listed apart in the source
smMLCK = details: 10 μM; cited from earlier work
PDK1 [7] = target: T2, PDK1; details: 10 μM; cited from earlier work; remark: listed apart in the source
RSK2 = details: 10 μM; cited from earlier work
ERK8 = details: 10 μM; cited from earlier work
PKB2 = details: 10 μM; cited from earlier work
MK3 = MK3 (Homo sapiens, UniProt Q16644); details: 10 μM; cited from earlier work
Sequence of MK3 (Q16644 whole entry, species assumed): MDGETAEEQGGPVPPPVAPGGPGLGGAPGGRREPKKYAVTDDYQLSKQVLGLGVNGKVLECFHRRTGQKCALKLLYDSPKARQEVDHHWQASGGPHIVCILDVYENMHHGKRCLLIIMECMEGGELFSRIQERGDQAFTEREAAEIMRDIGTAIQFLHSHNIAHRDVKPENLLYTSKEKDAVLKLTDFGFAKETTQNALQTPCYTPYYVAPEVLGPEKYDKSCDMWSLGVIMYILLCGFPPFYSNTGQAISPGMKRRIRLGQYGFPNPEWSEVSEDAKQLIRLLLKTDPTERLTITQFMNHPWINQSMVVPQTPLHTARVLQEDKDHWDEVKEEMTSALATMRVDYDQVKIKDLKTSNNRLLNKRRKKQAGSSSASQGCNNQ

[8] = system: PKA-induced nuclear export of MK5; assay: PKA-induced nuclear export of EGFP-MK5 in PC12 cells; assay type: cell-based; details: 10 μM forskolin, 30 min, no compound 11, untreated control 6%
Summary of the method: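 PC12 cells were grown in F-12K with 2 mM L-glutamine, 1.5 g/l sodium bicarbonate, 15% horse serum, 2.5% fetal calf serum, penicillin and streptomycin. They were transfected with EGFP-MK5 by nucleofection, then left untreated or pretreated with 20 μM test compound. Next came 10 μM forskolin for 30 min. Cells were fixed in 4% formaldehyde for 10 min and washed in PBS. Several hundred cells were scored by confocal microscopy for nuclear plus cytosolic EGFP-MK5.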

CCN1C[C@]2(COC)[C@H](O)C[C@H](OC)[C@@]34[C@@H]5C[C@@]6(O)[C@H](OC(=O)c7ccccc7)[C@@H]5[C@@](OC(C)=O)([C@@H]([C@H](OC)[C@H]23)[C@@H]14)[C@@H](O)[C@@H]6OC [Compound 6, aconitine]
inhibition of MK5 enzyme activity (in words) (MK5 [1]): completely blocked

CCN1C[C@]2(COC)[C@H](O)C[C@H](OC)[C@]34C1[C@H]([C@H](OC)[C@H]23)[C@]1(O)[C@H]2[C@@H](O)[C@](O)(C[C@H]24)[C@@H](OC)[C@@H]1O [Compound 8, aconine]
Ki (MK5 [1]): 301 µM
IC50 MK5 (in words) (MK5 [1]; dose-response, PRAKtide substrate): in the mM range
inhibition of MK5 enzyme activity (in words) (MK5 [1]): completely blocked
mode of inhibition against ATP (MK5 [1]; varying ATP concentrations, Lineweaver-Burk): ATP-competitive

O=C(O[C@@H]1Cc2c(O)cc(O)cc2O[C@@H]1c1cc(O)c(O)c(O)c1)c1cc(O)c(O)c(O)c1 [EGCG, epigallocatechin gallate]
inhibition of in vitro kinase activity of ROCK-II (ROCK-II): ~ 90%
IC50 (MK5 [2]): < 10 µM
inhibition of in vitro kinase activity of PDK1 (PDK1 [3]): ~ 90%
inhibition of in vitro kinase activity of ERK2 (ERK2): ~ 90%
inhibition of in vitro kinase activity of DYRK1A (DYRK1A [4]): ~ 90%

COc1ccc(C=CC(=O)c2c(O)cc(OC)cc2OC)cc1 [flavokavain A]
inhibition of p38δ (p38δ): 40–70%
inhibition of PHK (PHK): 40–70%
inhibition of GSK3β (GSK3β): 40–70%
inhibition of Aurora B (in words, relative to MK5) (Aurora B): more or to a similar extent
inhibition of PLK1 (PLK1): 40–70%
inhibition of IKKβ (in words, relative to MK5) (IKKβ): more or to a similar extent
inhibition of PKA (PKA): 40–70%
inhibition of MSK1 (MSK1): 40–70%
inhibition of p70^S6K (p70^S6K): 40–70%
inhibition of DYRK1A (in words, relative to MK5) (DYRK1A [5]): more or to a similar extent
IC50 (MK5 [6]): 10 µM
inhibition of smMLCK (smMLCK): 40–70%
inhibition of PDK1 (PDK1 [7]): 40–70%
inhibition of RSK2 (RSK2): 40–70%
inhibition of ERK8 (ERK8): 40–70%
inhibition of PKB2 (PKB2): 40–70%
inhibition of MK3 (in words, relative to MK5) (MK3): more or to a similar extent

C=C[C@@]1(C)CC(=O)[C@]2(O)[C@@]3(C)[C@@H](O)CCC(C)(C)[C@@H]3[C@H](O)[C@H](OC(C)=O)[C@@]2(C)O1 [forskolin]
cells displaying both nuclear and cytosolic EGFP-MK5 [8]: approximately 84%
cells displaying both nuclear and cytosolic EGFP-MK5 ([8]; listed as Forskolin): 84%

Source: publication PMC3016492 (Cellular and Molecular Life Sciences: CMLS, 2010)
